Source: ChEMBL document CHEMBL5550188, “Detection of a Mitochondrial Fragmentation and Integrated Stress Response Using the Cell Painting Assay” (2024)
The source made the active and inactive calls. No cut-off for these calls is given here.

Columns and labels:
U2OS [1] = experiment: Effect on HIF1 signaling in human U2OS cells incubated for 24 hrs by pathway over-representation analysis; assay type: functional, cell-based
Outline: (§1)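 U-2OS seeded at 1 × 10⁶ cells in T75 flasks, treated next day for 24 h at 37 °C versus DMSO. Cells were lysed by freeze–thaw, reduced with TCEP at 55 °C, alkylated with iodoacetamide, acetone-precipitated and trypsin-digested. Peptides were TMT-labelled, split into 10 fractions by high-pH C18, then run on nanoHPLC-MS/MS (orbitrap). Biological triplicates, with pathway over-representation analysis.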

U2OS [2] = experiment: Induction of oxidative stress in human U2OS cells assessed as increase in mitochondrial superoxide level at 10 uM incubated for 1 hr by MitoSox Red staining based analysis; assay type: functional, cell-based
Outline: (§2)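 U-2OS at 15,000/well were preloaded 30 min with 5 μM MitoSOX Red plus Hoechst in plain DMEM. They were then treated 60 min in complete DMEM, fixed in 0.5% paraformaldehyde, and imaged at 10×. Integrated MitoSOX intensity per cell was normalized to DMSO (0%) and 10 μM CDNB (100%). Mean ± SD, n = 3.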

U2OS [3] = experiment: Effect on mitochondrial dysfunction in human U2OS cells at 30 uM incubated for 24 hrs by pathway over-representation analysis; assay type: functional, cell-based; outline: as §1
U2OS [4] = experiment: Induction of integrated stress response in human U2OS cells assessed as increase ATF4 mRNA level at 30 uM incubated for 24 hrs by RT-qPCR analysis; assay type: functional, cell-based
Outline: (§3)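 U-2OS at 1 × 10⁵/well in 6-well plates were grown 24 h to ~80% confluence, then treated 24 h versus DMSO. Total RNA (DNase-treated) was reverse-transcribed and ATF4 measured by SYBR Green qPCR. Expression was calculated by ΔΔCt against GAPDH, with DMSO set to 100%. Mean ± SD, n = 3.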

U2OS [5] = experiment: Effect on glycolysis in human U2OS cells assessed as increase in ECAR level at 10 to 30 uM of acute treatment by Seahorse analysis; assay type: functional, cell-based; settings: dose 10-30 µM
Outline: (§4)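 Seahorse XFp Mito Stress Test on U-2OS, 2 × 10⁵ cells per well, seeded overnight. Assay medium was pH 7.4 DMEM with 2 mM GlutaMAX, 1 mM pyruvate and 25 mM glucose. For acute runs, compound was injected after 5 baseline reads, then 10 reads. Otherwise cells were pretreated 24 h. Then oligomycin A, FCCP and rotenone/antimycin A were added. OCR/ECAR were background-subtracted and normalized to the last baseline (100%). Mean ± SD, n = 3.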

U2OS [6] = experiment: Effect on mitochondrial membrane potential in human U2OS cells at 10 uM incubated for 24 hrs by TRME staining based analysis; assay type: functional, cell-based
Outline: (§5)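 U-2OS (5 × 10³/well) were treated 24 h, then given 20 μM FCCP or 0.5% DMSO controls for 10 min. Cells were stained 30 min at 37 °C with 1 μM TMRE plus Hoechst-33342 in complete DMEM, washed, and imaged live in 0.2% BSA/PBS at 10× (TMRE ex/em 549/575 nm).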

U2OS [7] = experiment: Effect on glycolysis in human U2OS cells assessed as increase in ECAR level at highest concentration measured after 24 hrs by Seahorse analysis; assay type: functional, cell-based; outline: as §4
U2OS [8] = experiment: Inhibition of cell confluence in human U2OS cells at 10 to 50 uM measured after 48 hrs by PI/caspase-3/7 Green dye based analysis; assay type: functional; settings: dose 10-50 µM
Outline: (§6)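 U-2OS at 5000/well were incubated overnight, then given medium with compound or DMSO plus propidium iodide and CellEvent Caspase-3/7 Green. Cells were imaged hourly for 48 h by live-cell imaging. Phase confluence gave growth; red and green object confluence gave PI-positive cells and caspase-3/7 activity.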

U2OS [9] = experiment: Effect on oxidative phosphorylation in human U2OS cells at 30 uM incubated for 24 hrs by pathway over-representation analysis; assay type: functional, cell-based; outline: as §1
U2OS [10] = experiment: Effect on mitochondrial respiration in human U2OS cells assessed as suppression of OCR level at 10 to 30 uM of acute treatment by Seahorse analysis; assay type: functional, cell-based; settings: dose 10-30 µM; outline: as §4
U2OS [11] = experiment: Effect on mitochondrial respiration in human U2OS cells assessed as suppression of OCR level at 10 to 30 uM measured after 24 hrs by Seahorse analysis; assay type: functional, cell-based; settings: dose 10-30 µM; outline: as §4
U2OS [12] = experiment: Induction of mitochondrial fragmentation in human U2OS cells assessed as puncta-like staining at 10 uM incubated for 20 hrs by Mito Tracker Deep Red dye based CPA assay; assay type: functional, cell-based
Outline: (§7)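 Cell Painting: U-2OS were seeded at 1600 cells/well, then dosed 4 h later for 20 h at 37 °C against a matched-% DMSO control. Live cells were stained 30 min with 100 nM MitoTracker Deep Red, then fixed in 3.7% formaldehyde and permeabilized with 0.1% Triton X-100. They were co-stained with phalloidin, concanavalin A, Hoechst, WGA and SYTO 14. Imaging was high-content, run as triplicate plates; features are Z-scores versus DMSO median/MAD.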

U2OS [13] = experiment: Induction of integrated stress response in human U2OS cells assessed as increase ATF4 level at 30 uM incubated for 24 hrs by Western blot analysis; assay type: functional, cell-based
Outline: (§8)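 U-2OS grown to 80% confluence in 6-well plates were treated 24 h at 37 °C versus DMSO. ATF4 was detected by immunoblotting, with vinculin as reference protein.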

U2OS [14] = experiment: Induction of integrated stress response in human U2OS cells assessed as increase ATF4 mRNA level at 2 uM incubated for 24 hrs by RT-qPCR analysis; assay type: functional, cell-based; outline: as §3
U2OS [15] = experiment: Inhibition of cell confluence in human U2OS cells at 2 uM measured after 48 hrs by PI/caspase-3/7 Green dye based analysis; assay type: functional; outline: as §6
U2OS [16] = experiment: Effect on mitochondrial respiration in human U2OS cells assessed as suppression of OCR level measured after 24 hrs by Seahorse analysis; assay type: functional, cell-based; outline: as §4
HEK-293T = experiment: Upregulation of HIF1 level in HEK293T cells transfected with HIF1/luc at 2 uM incubated for 24 hrs by Renilla luciferase base assay; assay type: functional, cell-based; settings: Homo sapiens
Outline: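 HEK293T were co-transfected (Lipofectamine 2000) with a PGK1-HRE-driven destabilized firefly luciferase reporter and constitutive TK-Renilla. Cells were seeded at 2.5 × 10⁴/well, then treated 24 h the next day, with 100 μM CoCl₂ and 10 μM ML228 as controls. Dual-Glo readout: firefly was normalized to Renilla and expressed as fold induction over DMSO.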

U2OS [17] = experiment: Effect on mitochondrial dysfunction in human U2OS cells at 2 uM incubated for 24 hrs by pathway over-representation analysis; assay type: functional, cell-based; outline: as §1
U2OS [18] = experiment: Induction of integrated stress response in human U2OS cells assessed as increase ATF4 level at 2 uM incubated for 24 hrs by Western blot analysis; assay type: functional, cell-based; outline: as §8
U2OS [19] = experiment: Induction of oxidative stress in human U2OS cells assessed as increase in mitochondrial superoxide level at 2 uM incubated for 1 hr by MitoSox Red staining based analysis; assay type: functional, cell-based; outline: as §2
U2OS [20] = experiment: Effect on oxidative phosphorylation in human U2OS cells at 2 uM incubated for 24 hrs by pathway over-representation analysis; assay type: functional, cell-based; outline: as §1
U2OS [21] = experiment: Effect on mitochondrial respiration in human U2OS cells assessed as suppression of OCR level at 2 to 10 uM of acute treatment by Seahorse analysis; assay type: functional, cell-based; settings: dose 2-10 µM; outline: as §4
U2OS [22] = experiment: Effect on HIF1 signaling in human U2OS cells at 2 uM incubated for 24 hrs by pathway over-representation analysis; assay type: functional, cell-based; outline: as §1
U2OS [23] = experiment: Induction of mitochondrial network fragmentation in human U2OS cells at 2 uM incubated for 24 hrs by CellLight Mitochondria-GFP assay; assay type: functional, cell-based
Outline: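 U-2OS were transduced with CellLight Mitochondria-GFP BacMam 2.0 one day before treatment. 3000 cells/well were seeded in chamber slides. After compound addition, live cells were imaged by confocal microscopy (488/555 nm) continuously over 24 h at 37 °C, 5% CO₂.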

U2OS [24] = experiment: Inhibition of cell confluence in human U2OS cells at 10 uM measured after 48 hrs by PI/caspase-3/7 Green dye based analysis; assay type: functional; outline: as §6
U2OS [25] = experiment: Effect on mitochondrial membrane potential in human U2OS cells at 2 uM incubated for 24 hrs by TRME staining based analysis; assay type: functional, cell-based; outline: as §5
U2OS [26] = experiment: Induction of mitochondrial fragmentation in human U2OS cells assessed as puncta-like staining at 2 uM incubated for 20 hrs by Mito Tracker Deep Red dye based CPA assay; assay type: functional, cell-based; outline: as §7
U2OS [27] = experiment: Effect on glycolysis in human U2OS cells assessed as increase in ECAR level at 2 to 10 uM of acute treatment by Seahorse analysis; assay type: functional, cell-based; settings: dose 2-10 µM; outline: as §4
U2OS [28] = experiment: Effect on mitochondrial respiration in human U2OS cells assessed as suppression of OCR level at 10 uM measured after 24 hrs by Seahorse analysis relative to control; assay type: functional; outline: as §4

Q: Which results are given for `COc1cc(OC)c2c(c1Cl)OC1(CCC3(CC1C)OCCc1c3c3cc(C)ccc3n1Cc1ccccc1)C2=O` (stereo not given)?
A: Activity (U2OS [1]): inactive; Activity (U2OS [2]): Active; Activity (U2OS [3]): Active; Activity (U2OS [4]): Active; Activity (U2OS [5]): inactive; Activity (U2OS [6]): inactive; Activity (U2OS [7]): Active; inhibition (U2OS [8]): inactive; Activity (U2OS [9]): Active; Activity (U2OS [10]): inactive; Activity (U2OS [11]): Active; Activity (U2OS [12]): Active; Activity (U2OS [13]): Active

Q: Which results are given for `CCOC(=O)CCNc1cc(N2CCc3ccccc3CC2)nc(-c2ccccn2)n1`?
A: Activity (U2OS [14]): Active; inhibition (U2OS [15]): inactive; Activity (U2OS [16]): Dose-Dependent Effect; Activity (HEK-293T): Active; Activity (U2OS [17]): Active; Activity (U2OS [18]): Active; Activity (U2OS [19]): Active; Activity (U2OS [20]): Active; Activity (U2OS [7]): Active; Activity (U2OS [21]): inactive; Activity (U2OS [22]): inactive; Activity (U2OS [23]): Active; inhibition (U2OS [24]): Active; Activity (U2OS [25]): inactive; Activity (U2OS [26]): Active; Activity (U2OS [27]): inactive; Activity (U2OS [28]): ~100%
